Only some compounds are listed: those with a hit (about 2.3% of all), similar ones and a draw of the others.
SUMO1-SIM PPI: alters human SUMO1 binding to SIM partners; P63165; SUMO1 binding to a labelled peptide, TR-FRET, 1 h; inhibition, % at 20 µM; actives 0.33% (n = 360,000); AID 602429; in the data active = inhibition above about 37%
Target sequence (P63165 whole entry, looked up): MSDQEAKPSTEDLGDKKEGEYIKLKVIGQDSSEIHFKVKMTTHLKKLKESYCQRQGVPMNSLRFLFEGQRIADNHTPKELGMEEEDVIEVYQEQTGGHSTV
MT1-MMP act inh: blocks activation of human MT1-MMP | P50281 | HT1080 RFP-PRO-GFP cells, GFP/RFP ratio fluorescence, overnight; percent of plate control window, DMSO zero | GFP/RFP ratio change, % at 20 µM | actives 0.061% (n = 360,000);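 active = GFP/RFP ratio change of at least 30% with cell ATP level not reduced by more than half and red fluorescence within 50% of control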
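Test system: HT1080 cells expressing an RFP-PRO-GFP fluorescent reporter construct / Compound dosing: single-point 20 µM compound, 1% DMSO / Schedule: cells overnight before dosing, compound overnight, 37 °C, 5% CO2 / Evaluation: GFP/RFP fluorescence ratio / Control set: DMSO and RFP-L50D-GFP cell wells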
SKN-1 inh: blocks SKN-1 activity in C. elegans. C. elegans VP596 Pgst-4::GFP/RFP ratio, acrylamide-induced, 24 h. inhibition, % at 21.8 µM. actives 0.49% (n = 360,000). AID 624304;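 active = interference check ratio from 0.5 to 1.5 plus GFP to RFP signal ratio inhibition reaching or exceeding a fixed threshold, cut at about 30% in these data, passing the limit was not always enough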
Rpn11 block: inhibitors of human proteasome Rpn11. O00487. human 26S proteasome, Ub4-pepOG fluorescence polarization; 20S core pre-blocked with epoxomicin. inhibition, % at 20 µM. actives 0.59% (n = 360,000). AID 588493;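 active = inhibition at 20 µM, scaled to each plate's controls, above about 33%, limit read from the data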
Target sequence (O00487 whole entry, looked up): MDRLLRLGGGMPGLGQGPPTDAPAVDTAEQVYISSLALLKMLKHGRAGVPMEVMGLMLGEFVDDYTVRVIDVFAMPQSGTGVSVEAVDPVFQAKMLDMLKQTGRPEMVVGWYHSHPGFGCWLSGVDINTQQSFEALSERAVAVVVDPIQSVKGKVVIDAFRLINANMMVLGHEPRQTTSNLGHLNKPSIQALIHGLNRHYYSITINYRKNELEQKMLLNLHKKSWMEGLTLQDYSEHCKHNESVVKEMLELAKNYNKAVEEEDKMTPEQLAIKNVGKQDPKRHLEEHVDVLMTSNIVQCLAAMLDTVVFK
CSN deneddyl inh: blocks human CSN-mediated cullin deneddylation | inhibition, % at 12.5 µM | actives 0.38% (n = 360,000) | Purified CSN, SCF-Nedd8-OG deneddylation, fluorescence polarization | Q92905;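 active = pattern-corrected inhibition above about 35%, with an unprinted fluorescence ratio check between 0.5 and 1.5, limit read from the data, passing the limit was not always enough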;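 note: 0% = enzyme with substrate and 100% = substrate without enzyme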
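Assay system: purified human Csn5 enzyme expressed in HEK293T cells; Input: 0.24 nM Csn5 enzyme, final concentration; Reagent: 10 nM SCFSkp2-Nedd8OG; Compound dosing: 12.5 µM single point; Times: reaction 90 min, room temperature; Technique: fluorescence polarization readout.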
DNMT1 block: DNMT1 (human) enzyme inhibition; actives 0.83% (n = 360,000); P26358; DNMT1 molecular beacon, Hinp1I cleavage, fluorescence; inhibition (reported as % activation of signal), % at 10 µM; AID 588458; in the data active = inhibition above about 50%
* hit, by the source's call.

O=C(/C=C/c1ccccc1)NC(=S)NNC(=O)c1cccnc1 was read as SUMO1-SIM PPI -3, MT1-MMP act inh 5, SKN-1 inh 36*, Rpn11 block 8, CSN deneddyl inh 4 and DNMT1 block 1.
O=C(O)c1ccc(N/N=C/c2ccc(OC(=O)c3cccc(Cl)c3)cc2)cc1 was read as SUMO1-SIM PPI 61*, MT1-MMP act inh 3, SKN-1 inh 13, Rpn11 block -8, CSN deneddyl inh -2 and DNMT1 block 7.
C=CCN(CC=C)CC(O)CN(c1cc([N+](=O)[O-])ccc1OC)S(=O)(=O)c1ccccc1 (stereo unspecified) was read as SUMO1-SIM PPI -9, MT1-MMP act inh 4, SKN-1 inh 38*, Rpn11 block -16, CSN deneddyl inh 4 and DNMT1 block -9.
Cc1[nH]c2ccccc2c1/C=N\NC(=O)CNc1ccc2c(c1)OCO2 was read as SUMO1-SIM PPI 8, MT1-MMP act inh -3, SKN-1 inh 1, Rpn11 block -6, CSN deneddyl inh 3 and DNMT1 block -24.
Screening O=C(NCc1ccncc1)c1ccc(-c2ccc(F)c(F)c2)c2ccoc12 returned SUMO1-SIM PPI -4, MT1-MMP act inh 10, SKN-1 inh 62*, Rpn11 block 7, CSN deneddyl inh -1 and DNMT1 block -3.
Cc1ccc(CNc2nc3ccccc3n2C)o1 was read as SUMO1-SIM PPI 0, MT1-MMP act inh -1, SKN-1 inh -7, Rpn11 block -8, CSN deneddyl inh 2 and DNMT1 block 1.
For O=C(/C=C/c1ccc(Cl)cc1)Nc1ccc(CN2CCOCC2)cc1 the results were SUMO1-SIM PPI -15, MT1-MMP act inh -3, SKN-1 inh 63*, Rpn11 block 0, CSN deneddyl inh -4 and DNMT1 block 0.
Screening COc1ccc(Cc2c(-c3ccc(OC)c(OC)c3)nc3c(C)cc(Br)cn23)c(C)c1 returned SUMO1-SIM PPI -9, MT1-MMP act inh 7, SKN-1 inh 4, Rpn11 block 12, CSN deneddyl inh -1 and DNMT1 block 22.
Screening CCCCn1c(CCC(=O)O)nc2c1c(=O)[nH]c(=O)n2CCC returned SUMO1-SIM PPI 1, MT1-MMP act inh 0, SKN-1 inh -10, Rpn11 block -2, CSN deneddyl inh 3 and DNMT1 block -5.
Screening O=C(CSc1nnnn1C1CCCCC1)Nc1cccc(NC(=O)c2ccco2)c1 returned SUMO1-SIM PPI 2, MT1-MMP act inh 3, SKN-1 inh 37*, Rpn11 block 0, CSN deneddyl inh 7 and DNMT1 block -6.
For O=C(CNc1ccc(Br)cc1)c1ccccc1 the results were SUMO1-SIM PPI 7, MT1-MMP act inh -2, SKN-1 inh 36*, Rpn11 block 0, CSN deneddyl inh 1 and DNMT1 block 1.
For CCOC(=O)c1sc2nc(OCc3cccnc3)cc(C)c2c1N the results were SUMO1-SIM PPI 8, MT1-MMP act inh 0, SKN-1 inh 6 and CSN deneddyl inh 3.
O=C(N/N=C/c1cccnc1)c1cc2c(ccc3ccccc32)o1 was read as SUMO1-SIM PPI 20, MT1-MMP act inh 3, SKN-1 inh -4, Rpn11 block 12, CSN deneddyl inh 55* and DNMT1 block 0.
CN1C(=O)[C@H]2[C@@H](c3ccc(C(F)(F)F)cc3)N[C@]3(CCCN(Cc4ccc(Br)cc4)C3=O)[C@H]2C1=O was read as SUMO1-SIM PPI -2, MT1-MMP act inh 13, SKN-1 inh 17, Rpn11 block 0, CSN deneddyl inh -4 and DNMT1 block -3.
Cn1cc([N+](=O)[O-])c(C(=O)Nc2ccc(-c3nc4ccccc4o3)cc2)n1 was read as SUMO1-SIM PPI 46*, MT1-MMP act inh -23, SKN-1 inh -1, Rpn11 block 6, CSN deneddyl inh 5 and DNMT1 block 3.
O=C(Cn1c(=O)n(Cc2ccco2)c(=O)c2c3c(sc21)CCCC3)Nc1ccccc1 was read as SUMO1-SIM PPI 3, MT1-MMP act inh 3, SKN-1 inh 24, Rpn11 block 9, CSN deneddyl inh 4 and DNMT1 block -2.
For CC1(C(=O)Nc2cccc(NS(C)(=O)=O)c2)CCN1Cc1ccccc1OC(F)F (stereo unspecified) the results were SUMO1-SIM PPI 6, MT1-MMP act inh -2, SKN-1 inh 21, Rpn11 block 8, CSN deneddyl inh -2 and DNMT1 block -2.
`O=C1Cc2ccccc2C(=O)N1` gave SUMO1-SIM PPI 20, MT1-MMP act inh 7, SKN-1 inh 4 and CSN deneddyl inh 35*.
For CCOc1cc(/C=C2\CN(CC)C/C(=C\c3ccc(O)c(OCC)c3)C2=O)ccc1O the results were SUMO1-SIM PPI -16, MT1-MMP act inh -10, SKN-1 inh -3, Rpn11 block 8, CSN deneddyl inh 5 and DNMT1 block 5.
Screening COc1ccc(-c2ccc(C3C(C#N)=C(N)Oc4n[nH]c(C)c43)o2)cc1 (stereo unspecified) returned SUMO1-SIM PPI -13, MT1-MMP act inh -20, SKN-1 inh 23, Rpn11 block 73*, CSN deneddyl inh 31 and DNMT1 block -16.
Screening COC(=O)c1ccc(CSc2nc3ccccc3o2)cc1 returned SUMO1-SIM PPI 4, MT1-MMP act inh 10, SKN-1 inh 40*, Rpn11 block -8, CSN deneddyl inh -3 and DNMT1 block 0.
O=C(NCc1ccccc1)C(c1cc2ccccc2o1)n1c(=O)c(-c2ccco2)nc2ccccc21 (stereo unspecified) was read as SUMO1-SIM PPI 0, MT1-MMP act inh -8, SKN-1 inh -5 and CSN deneddyl inh 28.
For COc1cc(/C=C(\C#N)c2nc3ccc(C)cc3[nH]2)cc([N+](=O)[O-])c1O the results were SUMO1-SIM PPI 4, MT1-MMP act inh 24, SKN-1 inh 1, Rpn11 block -1, CSN deneddyl inh -9 and DNMT1 block -5.
`Cc1ccc(S(=O)(=O)N2CCC(=O)N([C@H](COCc3ccc(Cl)cc3)C(C)C)CC2)cc1` gave SUMO1-SIM PPI -3, MT1-MMP act inh -4, SKN-1 inh 5 and CSN deneddyl inh 1.
For COC(=O)c1cc2sccc2n1Cc1ccc(C)cc1 the results were SUMO1-SIM PPI -4, MT1-MMP act inh -8, SKN-1 inh 38*, Rpn11 block 3, CSN deneddyl inh 0 and DNMT1 block -1.
`Cn1c(Cc2c[nH]c3ccccc23)n[nH]c1=S` gave SUMO1-SIM PPI 2, MT1-MMP act inh -4, SKN-1 inh 44*, Rpn11 block -3, CSN deneddyl inh 7 and DNMT1 block -5.
For Cc1cccc(C)c1OCC(=O)Nc1nnc(C2CCCO2)s1 (stereo unspecified) the results were SUMO1-SIM PPI 3, MT1-MMP act inh -6, SKN-1 inh 37*, Rpn11 block 6, CSN deneddyl inh -2 and DNMT1 block 6.
